Test results as given in article PMC5417336 (Journal of immunology (Baltimore, Md. : 1950), 2017).
Values after ≈ are worked out from the molar mass of the structure shown. “Also recorded” adds a separate entry of the source. Read-outs that look alike come from different tables or passages of the source.

Key:
[1] = target: T1, C3b (Homo sapiens, UniProt P01024); assay: Label-enhanced SPR; type: binding; conditions: read-out: KD for C3b, LE-SPR, B23-C5; 1:1 Langmuir kinetic model
Outline: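 C5 was dialysed into PBS pH 7.4 (2 h, RT), labelled 1 h in the dark with 5-fold molar excess NHS-B23 dye, then dialysed into HBS overnight at 4°C. A two-fold concentration series ran over oriented biotin-C3b (5,160 RU) at 10 μl min−1 with 1 min association and 1 min dissociation. An unlabelled injection at the top concentration weighted dip width and position to give epigrams (eRU). KD from a 1:1 Langmuir kinetic fit.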

[2] = target: C5/C3b interaction (Homo sapiens, UniProt P01024); assay: LE-SPR competition assay B23-C5/C3b; type: binding
Outline: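 B23-C5 (250 nM) was co-injected over oriented biotin-C3b (4,460 RU) with competitor: unlabelled C5 (250 nM), TRX-4W9A (12 μM) or compstatin peptide (65 μM) in HBS-T. Runs with small molecules used buffer with 5% (v/v) DMSO. A parallel competitor-only injection served for epigram calculation. Residual binding was the mean eRU over 10 s before injection stop, relative to B23-C5 alone or DMSO vehicle. Each run was done 2–4 times.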

[3] = target: T1, C3b; type: binding; conditions: read-out: KD for C3b, conventional SPR, C5; 1:1 Langmuir kinetic model
Outline: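 Biotinylated C3b was captured on a NeutrAvidin-coupled sensor chip (6,560 RU surface for C5). Native C5 in HBST ran as a two-fold concentration series: 2 min injection, 3 min dissociation, 30 μl min−1, no regeneration. KD came from a 1:1 Langmuir kinetic fit of reference-corrected sensorgrams.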

[4] = Compound solubility in CP ELISA assay buffer; type: physicochemical; conditions: aqueous buffer
[5] = system: C4b deposition (classical pathway); assay: CP ELISA, C4b deposition; type: biochemical, human; conditions: concentrations up to 625 μM, 1% (v/v) serum
Outline: (§1)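 Wells coated overnight with 3 μg ml−1 human IgM in carbonate pH 9.6, then blocked with BSA/Tween-20 in PBS. Test compound (250 μM single concentration, or series up to 625 μM; 2.5% DMSO) is added to 1% (v/v) normal human serum in HEPES pH 7.3, gelatin, NaCl, 2 mM CaCl2, 0.5 mM MgCl2. Incubated 1 h at 37°C. Detection: anti-C3b WM1 or anti-C4b C4-1 (1/300). Normalised to mean vehicle as 100%.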

[6] = target: compstatin/C3b binding (Homo sapiens, UniProt P01024); assay: LE-SPR competition assay B23-TRX-4W9A; conditions: 500 μM compound, 500 nM B23-TRX-4W9A vs 5% DMSO
Outline: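 B23-labelled TRX-4W9A (500 nM) was co-injected with 500 μM test compound, 5% (v/v) DMSO vehicle, or 65 μM compstatin peptide (positive control) over oriented biotin-C3b (3,800 and 3,100 RU surfaces). Running buffer contained 5% DMSO, and competitor-only injections served for epigram calculation. Residual binding was the mean eRU over 10 s before injection stop, relative to DMSO control. Each compound was tested on at least two independent C3b surfaces.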

[7] = system: classical pathway (CP) complement activation, MAC deposition; assay: CP-specific complement ELISA, MAC deposition; type: biochemical, human
Outline: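 Plates carry 3 μg ml−1 human IgM, blocked with BSA/Tween-20. Test compound (250 μM, or 0–625 μM series; 2.5% DMSO) is mixed with 1% normal human serum in HEPES pH 7.3 buffer with 2 mM CaCl2, 0.5 mM MgCl2 and gelatin. Serum-titration arm: fixed 500 μM compound or DMSO vehicle, serum 0–4% (v/v). Incubated 1 h at 37°C. Read-out: anti-MAC aE11 (1/300). Normalised to vehicle mean as 100%.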

[8] = system: C5a production (C5 cleavage); assay: C5a capture ELISA of CP ELISA reactions; type: biochemical, human; conditions: fixed 500 μM cmp-5, serum 0–4% (v/v); DMSO control 1.55% (v/v)
Outline: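 Completed CP ELISA reactions (IgM-coated plates, CP buffer, 1 h at 37°C; fixed 500 μM test compound or DMSO vehicle, serum 0–4% (v/v)) were diluted 2-fold onto plates coated overnight at room temperature with 1 μg ml−1 anti-C5a neoepitope mAb. Incubation 1 h at RT with rocking. Detection used rabbit anti-human C5a (1/200, 1 h RT), then goat anti-rabbit-HRP (1/5000, 1 h) and TMB, read at 450 nm. Signals normalised to the mean vehicle control as 100%.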

[9] = system: alternative pathway (AP) complement activation, MAC deposition; assay: AP-specific complement ELISA, MAC deposition; type: biochemical, human; conditions: 250 μM, 20% (v/v) serum
Outline: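 Wells coated overnight with 25 μg ml−1 Salmonella typhosa LPS in 100 mM carbonate pH 9.6, then blocked 1 h at 37°C with PBS/1% BSA/0.05% Tween-20. Test compound (250 μM final, 2.5% DMSO) is mixed with 20% (v/v) normal human serum in HEPES pH 7.5, gelatin, NaCl, 5 mM MgCl2, 5 mM EGTA. Incubated 1 h at 37°C. MAC detected with anti-C5b-9 aE11 (1/300). Signal expressed against mean vehicle as 100%.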

[10] = system: C3b deposition (classical pathway); assay: CP ELISA, C3b deposition; type: biochemical, human; conditions: concentrations up to 625 μM, 1% (v/v) serum
Outline: as §1

[11] = target: T2, site-specifically biotinylated C3b (human, UniProt P01024 23-667; P01024 749-1663, site-specifically biotinylated with EZ-link Maleimide-PEG2-biotin); assay: AlphaScreen or HTRF
[12] = target: T2, site-specifically biotinylated C3b; assay: SPR
[13] = target: T2, site-specifically biotinylated C3b; assay: SPR; remark: listed apart in the source
[14] = target: T2, site-specifically biotinylated C3b; assay: SPR; remark: listed apart in the source

## B23-C5: C5 labeled with NHS-B23 dye
[1]
  Kd: 3200 nM

## C5: complement component C5, purified protein (Complement Technologies)
[2]; 250 nM B23-C5, 250 nM unlabeled C5, 12 μM TRX-4W9A or 65 μM compstatin peptide
  effect on B23-C5/C3b LE-SPR signal, protein/peptide competitors: reduces the B23-C5 specific LE-SPR signal
[2]; 250 nM B23-C5, competitor 250 nM unlabeled C5 or 12 μM TRX-4W9A, HBS-T
  reduction of specific binding of B23-C5 to C3b: ~50%
[3]
  Kd: 350 nM

## Cc1ccnn1-c1cccc(NC(=O)CC2OC(=O)c3ccccc32)c1 (stereo not shown) [cmp-5, N-(3-(5-methyl-1H-pyrazol-1-yl)phenyl)-2-(3-oxo-1,3-dihydroisobenzofuran-1-yl)acetamide]
[2]; 500 μM compound, 250 nM B23-C5 vs 5% DMSO vehicle
  effect on B23-C5/C3b interaction, small molecules: did not affect; also recorded: failed to perturb
[4]
  solubility: ~600 µM (≈ 208 µg/mL)
[5]
  effect on C4b deposition, CP ELISA: no effect
[6]
  effect on B23-TRX-4W9A-specific LE-SPR signal (C3b binding): reduction of specific C3b-binding; also recorded: modest ability to compete
[7]; 250 μM, 1% (v/v) serum
  inhibition of MAC deposition in CP ELISA: significant inhibition
[7]; 250 μM, 1% (v/v) serum, n=13
  MAC deposition relative to control response (CP ELISA): 59 ± 2.4%
[7]; fixed 500 μM cmp-5, serum 0–4% (v/v), DMSO control 0.88% (v/v)
  EC50 of serum, MAC deposition: 1.43 % (v/v)
[8]
  EC50 of serum, C5a production: 2.04 % (v/v)
[9]
  inhibition of the AP (MAC deposition): significant inhibition
[9]; n=5
  MAC deposition relative to control response (AP ELISA): 73 ± 4.6%
[10]
  effect on C3b deposition, CP ELISA: no effect

B1: untagged Ba(1–3) (domain or fragment, human, UniProt P00751 35-220, looked up)
chain: GSCSLEGVEIKGGSFRLLQEGQALEYVCPSGFYPYPVQTRTCRSTGSWSTLKTQDQKTVRKAECRAIHCPRPHDFENGEYWPRSPYYNVSDEISFHCYDGYTLRGSANRTCQVNGRWSGQTAICDNGAGYCSNPGIPIGTRKVGSQYRLEDSVTYHCSRGLTLRGSQRRTCQEGGSWSGTEPSCQD
[11]
  Kd: 4700 nM

## ENLYFQGGSGSGSGICVWQDWGAHRCT (designed binder) [thioredoxin-compstatin fusion protein (TRX-4W9A)]
[12]
  Kd: 770 nM

## ENLYFQGGSGSGSGICVWQDWGAHRCT (designed binder, labeled with the dye reagent Episentec NHS-B23 (5-fold molar excess)) [B23 dye-labeled TRX-4W9A]
[13]
  Kd: 790 nM
[14]
  Kd: 560 nM
